# T cruzi repl: blocks replication of Trypanosoma cruzi; T. cruzi beta-gal in NIH3T3, luminescence, 90 h; inhibition, % (test concentration not listed); hit rate 1.4% among 300,000; AID 1885;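 active = mean inhibition across valid replicates above about 55%, limit read from the data; inconclusive = mean below that limit but half or more replicates reach it; inactive = mean below it, under half of replicates reach it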;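 note: signal also drops with host cell toxicity which is not excluded here; 0% = plate median of DMSO wells and 100% = zero luminescence signal; higher percent means less beta-gal luminescence so fewer parasites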
#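 System: mouse NIH/3T3 fibroblasts infected with β-gal-expressing T. cruzi Tulahuen C4 / Input: NIH/3T3 cells, 5,000 per well / Buffer or medium: Low-serum DMEM with 2% FBS / Probe or stimulus: 5000 reporter trypomastigotes per well / Schedule: ≥90 h infection period, 3 h prior cell attachment / Measured by: GalScreen luminescence, 60 min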
# L major viab: inhibitors of Leishmania major promastigote growth; Leishmania major promastigotes, resazurin fluorescence viability; AID 1063; hit rate 9% among 200,000; inhibition, % at 10 µM; in the data active = inhibition above about 50%;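 note: promastigotes grown with compound for 44 hours at 28 °C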
# CSC inhib: blocks cancer stem cells; hit rate 1.1% among 300,000; inhibition, % at 7.5 µM; cancer stem cell-like cells viability, luminescence; in the data active = inhibition above about 75%; inconclusive = no clear call, values can overlap the other calls; tested in HMLE shEcad cells
# Mdm2-MdmX inh: human Mdm2/MdmX binding inhibition. O15151+Q00987. SaOS-2 split-luciferase Mdm2/MdmX complementation, luminescence. inhibition, % at 8 µM. hit rate 3% among 330,000. AID 485346;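 active = inhibition of at least 50% at 8 µM in the primary screen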
# Target sequence (O15151 whole entry, looked up): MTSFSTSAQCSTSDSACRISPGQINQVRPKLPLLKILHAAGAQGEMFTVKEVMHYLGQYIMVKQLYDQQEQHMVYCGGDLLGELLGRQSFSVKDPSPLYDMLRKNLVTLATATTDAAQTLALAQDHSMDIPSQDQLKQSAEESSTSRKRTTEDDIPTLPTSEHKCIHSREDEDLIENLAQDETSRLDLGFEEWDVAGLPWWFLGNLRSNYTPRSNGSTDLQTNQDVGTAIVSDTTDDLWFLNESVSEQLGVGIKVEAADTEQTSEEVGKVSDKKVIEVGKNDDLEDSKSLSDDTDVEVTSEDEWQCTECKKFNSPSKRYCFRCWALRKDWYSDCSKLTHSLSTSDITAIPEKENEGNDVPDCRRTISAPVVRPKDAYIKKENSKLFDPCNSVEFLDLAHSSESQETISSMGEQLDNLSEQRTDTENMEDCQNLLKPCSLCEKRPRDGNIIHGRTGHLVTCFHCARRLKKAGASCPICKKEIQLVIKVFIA
# Target sequence (Q00987 whole entry, looked up): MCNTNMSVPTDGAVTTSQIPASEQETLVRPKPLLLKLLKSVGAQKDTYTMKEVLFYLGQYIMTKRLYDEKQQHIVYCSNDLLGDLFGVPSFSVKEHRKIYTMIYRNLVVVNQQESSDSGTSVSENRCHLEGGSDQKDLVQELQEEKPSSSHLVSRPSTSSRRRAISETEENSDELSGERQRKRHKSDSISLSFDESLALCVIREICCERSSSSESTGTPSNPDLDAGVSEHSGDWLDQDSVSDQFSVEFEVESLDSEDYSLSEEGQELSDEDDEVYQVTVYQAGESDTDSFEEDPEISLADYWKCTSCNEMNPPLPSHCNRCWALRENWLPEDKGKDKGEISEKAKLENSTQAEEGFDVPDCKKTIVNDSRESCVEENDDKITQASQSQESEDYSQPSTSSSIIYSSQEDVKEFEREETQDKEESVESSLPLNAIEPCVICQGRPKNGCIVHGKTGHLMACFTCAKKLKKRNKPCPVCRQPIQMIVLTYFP
# SKKanGAS inh: inhibitors of SKKanGAS S. pyogenes growth in kanamycin (SK-promoter or general growth effect) | inhibition, % at 7.5 µM | hit rate 1.3% among 300,000 | BacTiter-Glo, 6 h;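 active = mean replicate score, as percent of positive control median, at least 50; inconclusive = mean below 50 but one replicate at or above 50; inactive = mean and every replicate below 50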;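 note: strain carries kanamycin resistance gene driven by streptokinase promoter and grows in 40 µg/ml kanamycin; loss of luminescence reflects streptokinase promoter inhibition or plain growth inhibition; 0% = median of DMSO wells and 100% = positive control at its reference dose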
# Beta cell apopt: beta cell apoptosis inhibition. protection from apoptosis, % (no concentration beside the values). hit rate 0.8% among 300,000. INS-1E cytokine-induced death, ATP luminescence, 48 h; percent of positive-control rescue, neutral wells zero;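 active = Every replicate reaches about 75%, or at least half do and their mean reaches it too, limit read from the data; inconclusive = At least half of replicates reach the limit but their mean does not; inactive = Under half of replicates reach the limit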;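 note: 0% = cytokine-treated negative control wells and 100% = positive control rescue; higher means more ATP so stronger rescue from cytokine killing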
# The depositor's hits bear a star; ? = inconclusive; · = no result given. An excerpt weighted towards active compounds, which were near 9.4% of everything screened.
SMILES,T cruzi repl,L major viab,CSC inhib,Mdm2-MdmX inh,SKKanGAS inh,Beta cell apopt
COC(=O)C1=C(C)N(CCCC(=O)O)C(=O)NC1c1ccccc1OS(=O)(=O)c1ccc([N+](=O)[O-])cc1 (stereo unspecified),-13.5,·,-3.1,-7.3,-1.1,-1.1
Cc1cccc2c1N(CCOc1ccccc1Cl)C(=O)C2=O,20.9,66.5*,31.7,43.2,13.4,6.2
CCC(C)(C)n1nnnc1C(c1ccc(C)cc1)N1CCC(C)CC1 (stereo unspecified),8.9,61.7*,-7.3,10.3,10.0,-6.1
CCCOc1ccc(OCCOCCN2CCc3ccccc3C2)cc1,71.5*,96.9*,25.6,13.9,-5.6,9.2
COc1cc(OC)c2nc(C)c3c(c2c1)N(c1ccc(O)cc1)CC3,82.9*,98.8*,19.5,·,4.0,45.9
CN1CCN(c2nc(-c3ccccc3)c3cc(Cl)ccc3n2)CC1,51.8,86.0*,22.5,19.2,3.1,-2.8
CCc1ccc(C2CC(=O)N(c3ccc(F)cc3)C3=C2C(=O)OC3)cc1 (stereo unspecified),-18.4,-1.8,-7.2,-10.8,4.4,-4.6
CC(C)N(CCO)Cc1nc(C(c2ccccc2)c2ccccc2)no1,-4.2,·,-4.4,14.0,-2.2,·
CC(C)CNC(=S)N(Cc1ccco1)Cc1cc2cc3c(cc2[nH]c1=O)OCCO3,-32.9,88.1*,-8.9,15.9,-0.9,-20.1
Cc1ccc(C(OCC(O)CN2CCCCC2CO)c2ccccc2)cc1 (stereo unspecified),-0.2,84.1*,3.9,21.7,-5.0,-3.0
O=C1CCCC2=C1C(c1ccsc1)CC(=O)N2c1ccccc1F (stereo unspecified),6.9,-5.2,0.9,7.9,-2.4,-1.5
COCc1cc(C)nc2sc(C(=O)Nc3cccc(OC)c3)c(N)c12,-6.4,·,-5.7,-84.9,-5.5,-1.8
COc1ccc(OC)c(CN2CCN(C(=O)CCNC(=O)c3ccc(Br)cc3)CC2)c1,60.3*,·,-6.5,-8.3,-3.9,-6.1
CC(C)CNc1cc(N2CCCC2)ccc1[N+](=O)[O-],26.6,9.2,-0.4,19.9,3.7,3.2
CN(C)S(=O)(=O)c1cccc(NC(=O)Cc2ccc(Cl)cc2)c1,-10.4,67.2*,-6.7,10.2,3.6,·
CCOC(=O)c1c(NS(=O)(=O)c2ccc(Br)cc2)sc2c1CCC2,-11.9,-5.5,-2.0,34.1,79.4*,8.8
COc1ccc(N2CCN(C(c3nnnn3C3CCCC3)C(C)C)CC2)cc1 (stereo unspecified),10.3,-1.2,-7.2,-31.4,-4.4,-5.0
CCCCc1ccc(NC(=O)CSc2nnc(CNC(=O)c3ccco3)o2)cc1,-6.1,·,-7.7,0.9,7.9,-5.2
OC(COc1ccc(-c2ccccc2)cc1)CN1CCOCC1 (stereo unspecified),-1.9,93.2*,22.6,-5.6,-16.1,-5.0
COC(=O)c1ccc(CNC(=O)c2ccc(OCC(=O)N3CCOCC3)c(OC)c2)cc1,-2.3,·,-12.9,3.5,1.5,-0.6
CCn1ccnc1CN1CCC(CO)(CCOc2ccccc2)CC1,-3.3,0.5,28.0,-24.2,-1.3,-5.4
O=C1CC2(CCCC2)CC(=O)N1CCCCN1CCN(c2ncccn2)CC1,-8.0,59.5*,-3.6,-8.2,1.8,3.0
COc1ccc(NC(=O)CN(C)C(=O)Cn2c(=O)oc3ccccc32)cc1,-8.1,·,-1.0,-7.0,-1.8,-3.4
Clc1ccc2c(N/N=C/c3cccnc3)ccnc2c1,65.0*,100.3*,-0.5,5.1,-23.5,25.9
O=C(CN(C(=O)Cn1nnc(-c2cccs2)n1)c1ccc2c(c1)OCCO2)NCc1ccccc1,4.3,95.3*,-5.7,6.8,-7.3,·
SMILES,T cruzi repl,L major viab,CSC inhib,Mdm2-MdmX inh,SKKanGAS inh,Beta cell apopt
CC(CCc1ccccc1)NC(=O)CCC1CCCC1 (stereo unspecified),9.0,·,2.8,24.6,-3.6,1.2
CCC/C(=C1/c2ccccc2C(=O)N1c1ccccc1)c1ccc2c(c1)OCCO2,·,·,88.8*,29.2,·,-10.9
O=C(O)CC(CC(=O)O)(C(=O)O)c1ccccc1,-7.6,·,11.8,-6.8,-1.7,-1.5
Cc1cc(C)n(-c2ncnc3sc4c(c23)CCCC4)n1,-4.7,-4.8,-14.6,4.9,6.2,-4.7
CCCC(=O)Nc1ccc2oc(=O)ccc2c1,-1.1,-3.9,-4.8,8.1,-3.5,-4.4
CCOC(=O)C1=C(N)OC2=C(C(=O)CC(C)(C)C2)C1c1cccnc1 (stereo unspecified),-1.3,78.0*,-6.3,6.0,-1.7,-1.9
CCCCCNc1nc(-c2ccccc2)nc(-n2ccnc2)n1,61.9*,39.7,-2.9,26.8,-4.3,4.9
O=C(CN(c1ccccc1)S(=O)(=O)c1ccccc1)N1CCN(Cc2ccc3c(c2)OCO3)CC1,26.8,72.0*,-9.5,-15.0,1.4,-3.2
CN1CCN(/N=C/c2c3ccccc3c(Cl)c3ccccc23)CC1,29.0,65.8*,65.9,13.7,5.8,1.9
COc1ccccc1N1CCN(C(=S)Nc2ccccc2)CC1,-12.3,·,-4.0,12.5,0.2,-1.6
Cc1cccc(OCCCCNCc2ccccc2)c1,21.7,89.3*,8.6,-2.2,-0.3,-1.2
CCOc1ccc(CN2CCN(Cc3cccn3-c3nccs3)CC2CCO)cc1 (stereo unspecified),18.3,·,-10.1,0.8,-2.9,6.4
COC(=O)[C@@]1(Cc2ccccc2)[C@H]2C(=O)N(Cc3ccccc3)C(=O)[C@H]2[C@H]2CN=C(SCC3CC3)N21,·,·,·,40.4,·,·
CC(=O)N1CCN(Cc2nc3cc(NC(=O)c4cccs4)ccc3n2C)CC1,-1.7,·,·,13.6,-3.1,-3.2
Nc1nc(COC(=O)C2CC(=O)N(CCc3ccccc3)C2)nc(Nc2ccccc2)n1 (stereo unspecified),·,·,-20.2,18.9,·,-9.0
COc1ccc(N2C(=O)CC(Sc3nc4ccccc4s3)C2=O)cc1 (stereo unspecified),24.7,0.7,-2.7,25.5,2.5,-1.5
C[C@@H]1CN([C@H](C)CO)C(=O)c2cc(NS(=O)(=O)c3cn(C)cn3)ccc2O[C@@H]1CN(C)S(C)(=O)=O,·,·,-2.2,-3.8,·,-2.4
COc1cc(/C=N/NC(=O)c2cccc(S(=O)(=O)N3CCCCC3)c2)cc(Br)c1O,-5.5,6.5,·,-12.6,2.9,5.1
Cc1ccc(C)c(S(=O)(=O)N2CCN(CC(=O)NC(=O)NCc3ccccc3)CC2)c1,55.9*,45.7,-24.0,17.2,-7.9,-3.0
COc1cc(C2NC(=O)CS2)cc(OC)c1OC (stereo unspecified),-3.3,86.4*,-13.3,1.7,-7.6,-4.5
CN(C)c1ccc(C(=O)Nc2nc3c(s2)CCCC3)cc1,47.8,98.3*,3.1,15.7,10.5,6.8
CCc1ccccc1OCCCCCNCCO,21.5,92.5*,16.1,-22.8,0.1,-4.7
Cc1cc(C)cc(NC(=S)NC2CC3CCCC(C2)N3C2CCCC2)c1 (stereo unspecified),-3.5,52.9*,4.0,20.2,6.9,1.9
CCOC(=O)C1(Cc2cccc(OC)c2)CCN(Cc2ccc3c(c2)OCCO3)CC1,32.9,95.3*,3.6,7.2,1.7,6.8
